The source of these data is ChEMBL document CHEMBL1156530, “Novel conantokins from Conus parius venom are specific antagonists of N-methyl-D-aspartate receptors” (J Biol Chem, 2007).

Molecules are shown by their SMILES. Calls of active or inactive are those of the source. The rule behind the calls is not given here. Non-standard residues stand in square brackets, D forms with d. Residues, ends and D or L forms follow the SMILES beside them. Gla = N[C@@H](CC(C(=O)O)C(=O)O)C(=O)O; Hyp = O=C(O)[C@@H]1C[C@@H](O)CN1 Where only a bound is given, the exact number is not on record here.

Assay [1] relates to Mus musculus. The assay can be described thus: Induction of hyperactivity intracranially dosed 24-day old Swiss-Webster mouse. The class given is functional, organism-based. Put shortly:
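Intracranial injection of 2 nmol peptide in 20 μl normal saline (29-gauge needle) into 24-day-old mice (12.2–12.8 g). An equal volume of saline served as negative control. Mice were watched in cages for hyperactivity: continuous walking, excessive grooming and climbing of the cage wall.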

Assay [2] is filed under the species Rattus norvegicus. Briefly: Selectivity ratio, IC50 for rat NMDA NR2D receptor to IC50 for rat NMDA NR2B receptor. Put shortly: (§1)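 Ratios of IC50s taken from oocyte concentration-response curves for rat NR1-3b co-expressed with NR2A, NR2B or NR2D, recorded at -70 mV in Mg2+-free ND96 with 5–10-min static-bath peptide application, n ≥ 3 per point.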
For assay [3], the species on record is Rattus norvegicus. The assay can be described thus: Selectivity ratio, IC50 for rat NMDA NR2A receptor to IC50 for rat NMDA NR2D receptor. Put shortly: as §1
In assay [4] the test system is Mus musculus. The assay can be described thus: Induction of sleep in intracranially dosed 10-day old Swiss-Webster mouse assessed as average onset of deep sleep at 1 nmol. The class given is functional. Put shortly:
(§2)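 Intracranial injection of synthetic peptide (0.5, 1 or 5 nmol) in 20 μl normal saline into 10-day-old Swiss-Webster mice, 2–6 per dose. Con-G served as positive control and saline as negative control. Deep-sleep onset was the time at which a mouse no longer tried to right itself after being rolled onto its back; onset times were averaged.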

Assay [5] has as its system Mus musculus. The assay can be described thus: Induction of sleep in intracranially dosed 10-day old Swiss-Webster mouse assessed as average onset of deep sleep at 0.5 nmol. The class given is functional. Put shortly:
as §2

The subject of assay [6] is Mus musculus. The assay can be described thus: Induction of sleep in intracranially dosed 10-day old Swiss-Webster mouse assessed as average onset of deep sleep at 5 nmol. The class given is functional. Put shortly: as §2
In assay [7] the target is Glutamate receptor ionotropic, NMDA 2C (Rattus norvegicus, UniProt P35439+Q00961). Briefly: Inhibition of rat NMDA NR2C receptor expressed in xenopus oocytes coexpressing NMDA NR13b assessed as effect on glycine-induced current response at -70 mV by voltage clamp method. The class given is cell-based, Oocyte. Put shortly: (§3)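 Xenopus oocytes expressing rat NR1-3b with one NR2 subunit (A–D), voltage-clamped at -70 mV. Perfusion was Mg2+-free ND96 (pH 7.2–7.5) with 0.1 mg/ml BSA. Peptide was applied in a static bath for 5–10 min; the agonist-evoked current was then expressed as % of the pre-peptide current. IC50s were taken from concentration-response curves, n ≥ 3 per point.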
Chain of Glutamate receptor ionotropic, NMDA 2C (Q00961 whole entry, the tested form may be a part, one chain of several): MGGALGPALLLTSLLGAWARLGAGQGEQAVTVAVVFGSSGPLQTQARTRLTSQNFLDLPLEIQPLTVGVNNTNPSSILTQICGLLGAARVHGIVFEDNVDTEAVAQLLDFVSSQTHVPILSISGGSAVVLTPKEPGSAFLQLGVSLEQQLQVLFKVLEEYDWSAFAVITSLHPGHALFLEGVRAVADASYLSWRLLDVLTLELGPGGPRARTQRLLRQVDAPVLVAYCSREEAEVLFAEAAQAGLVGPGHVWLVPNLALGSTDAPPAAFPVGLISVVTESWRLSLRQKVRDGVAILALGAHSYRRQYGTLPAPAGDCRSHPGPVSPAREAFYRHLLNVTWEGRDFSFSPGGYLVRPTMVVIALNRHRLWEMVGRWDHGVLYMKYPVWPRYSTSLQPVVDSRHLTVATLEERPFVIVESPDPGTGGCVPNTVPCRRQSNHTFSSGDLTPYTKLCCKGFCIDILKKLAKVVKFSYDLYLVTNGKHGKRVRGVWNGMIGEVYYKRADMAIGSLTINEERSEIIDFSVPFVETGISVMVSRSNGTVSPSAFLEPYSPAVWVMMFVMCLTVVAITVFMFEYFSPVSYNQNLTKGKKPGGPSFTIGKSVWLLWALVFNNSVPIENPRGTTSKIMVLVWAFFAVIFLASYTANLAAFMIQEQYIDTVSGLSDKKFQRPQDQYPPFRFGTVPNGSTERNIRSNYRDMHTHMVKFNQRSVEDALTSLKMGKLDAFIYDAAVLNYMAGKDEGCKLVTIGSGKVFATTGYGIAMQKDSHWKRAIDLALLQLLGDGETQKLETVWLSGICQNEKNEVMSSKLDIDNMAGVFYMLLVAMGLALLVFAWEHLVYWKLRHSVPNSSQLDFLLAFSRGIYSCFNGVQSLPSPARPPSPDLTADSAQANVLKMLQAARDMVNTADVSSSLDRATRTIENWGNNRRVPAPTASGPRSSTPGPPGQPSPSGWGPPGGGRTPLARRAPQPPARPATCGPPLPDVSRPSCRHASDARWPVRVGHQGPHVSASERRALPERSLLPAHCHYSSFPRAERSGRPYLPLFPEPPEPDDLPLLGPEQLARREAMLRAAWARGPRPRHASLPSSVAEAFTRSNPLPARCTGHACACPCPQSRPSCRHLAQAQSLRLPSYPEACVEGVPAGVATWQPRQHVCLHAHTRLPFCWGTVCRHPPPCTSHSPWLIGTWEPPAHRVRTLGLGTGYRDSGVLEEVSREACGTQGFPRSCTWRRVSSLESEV

In assay [8] the target is Glutamate receptor ionotropic, NMDA 2D (Rattus norvegicus, UniProt P35439+Q62645). The assay can be described thus: Inhibition of rat NMDA NR2D receptor expressed in xenopus oocytes coexpressing NMDA NR13b assessed as effect on glycine-induced current response at -70 mV by voltage clamp method. The class given is cell-based, Oocyte. Put shortly: as §3
Chain of Glutamate receptor ionotropic, NMDA 2D (Q62645 whole entry, one chain of several): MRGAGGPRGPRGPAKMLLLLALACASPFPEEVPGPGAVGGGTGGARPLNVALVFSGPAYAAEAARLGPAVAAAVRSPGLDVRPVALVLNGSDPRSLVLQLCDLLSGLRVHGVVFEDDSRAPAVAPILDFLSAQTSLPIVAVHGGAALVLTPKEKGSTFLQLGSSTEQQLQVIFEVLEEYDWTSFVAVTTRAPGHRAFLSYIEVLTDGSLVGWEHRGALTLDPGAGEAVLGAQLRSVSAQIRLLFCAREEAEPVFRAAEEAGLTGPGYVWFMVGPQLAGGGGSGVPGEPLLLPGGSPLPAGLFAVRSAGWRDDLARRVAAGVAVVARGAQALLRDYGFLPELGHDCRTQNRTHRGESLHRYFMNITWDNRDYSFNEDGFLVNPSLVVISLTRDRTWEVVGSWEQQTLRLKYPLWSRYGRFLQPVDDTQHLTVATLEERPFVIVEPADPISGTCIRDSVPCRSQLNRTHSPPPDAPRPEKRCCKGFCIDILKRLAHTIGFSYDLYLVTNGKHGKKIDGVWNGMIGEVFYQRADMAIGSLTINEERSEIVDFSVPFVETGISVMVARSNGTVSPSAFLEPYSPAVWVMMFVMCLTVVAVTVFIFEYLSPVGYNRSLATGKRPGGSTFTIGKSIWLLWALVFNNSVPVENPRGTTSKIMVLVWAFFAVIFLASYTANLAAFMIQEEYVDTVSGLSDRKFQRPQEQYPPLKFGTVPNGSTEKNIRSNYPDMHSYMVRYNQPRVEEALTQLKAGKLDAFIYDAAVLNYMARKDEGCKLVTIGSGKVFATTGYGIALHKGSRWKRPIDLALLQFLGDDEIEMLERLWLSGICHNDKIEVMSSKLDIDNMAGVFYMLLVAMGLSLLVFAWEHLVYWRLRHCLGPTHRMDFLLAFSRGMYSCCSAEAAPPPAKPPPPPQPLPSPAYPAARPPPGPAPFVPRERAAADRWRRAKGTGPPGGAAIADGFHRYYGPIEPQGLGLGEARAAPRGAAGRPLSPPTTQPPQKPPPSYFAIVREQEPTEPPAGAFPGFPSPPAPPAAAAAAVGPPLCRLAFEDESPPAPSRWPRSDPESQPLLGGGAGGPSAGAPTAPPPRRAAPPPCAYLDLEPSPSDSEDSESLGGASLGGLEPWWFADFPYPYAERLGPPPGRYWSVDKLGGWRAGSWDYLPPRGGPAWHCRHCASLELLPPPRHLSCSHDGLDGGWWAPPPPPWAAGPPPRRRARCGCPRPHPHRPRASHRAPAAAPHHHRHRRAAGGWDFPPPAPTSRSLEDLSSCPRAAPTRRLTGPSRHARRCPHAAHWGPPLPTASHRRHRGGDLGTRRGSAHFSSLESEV
Assay [9] concerns the target Glutamate receptor ionotropic, NMDA 2A (Rattus norvegicus, UniProt P35439+Q00959). The assay can be described thus: Inhibition of rat NMDA NR2A receptor expressed in xenopus oocytes coexpressing NMDA NR13b assessed as effect on glycine-induced current response at -70 mV by voltage clamp method. The class given is cell-based, Oocyte. Put shortly:
as §3

Assay [10] deals with Glutamate receptor ionotropic, NMDA 2B (Rattus norvegicus, UniProt P35439+Q00960). The assay can be described thus: Inhibition of rat NMDA NR2B receptor expressed in xenopus oocytes coexpressing NMDA NR13b assessed as effect on glycine-induced current response at -70 mV by voltage clamp method. The class given is cell-based, Oocyte. Put shortly: as §3
Assay [11] has as its target Glutamate receptor ionotropic, NMDA 2B (Rattus norvegicus) (UniProt Q00960). The assay can be described thus: Inhibition of rat NMDA NR2B receptor expressed in xenopus oocytes coexpressing NMDA NR13b assessed as effect on glycine-induced current response at 1 uM at -70 mV by voltage clamp method. The class given is cell-based. As to conditions: Oocyte. Put shortly: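 Oocytes expressing rat NR1-3b/NR2B, voltage-clamped at -70 mV in Mg2+-free ND96 with 0.1 mg/ml BSA. Baseline currents were recorded, followed by a 10-min static-bath buffer control. Then 1 μM peptide was applied in a static bath for 10 min, and the next agonist-evoked current was expressed as % of the pre-peptide amplitude.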

Chain of Glutamate receptor ionotropic, NMDA 2A (Q00959 whole entry, one chain of several): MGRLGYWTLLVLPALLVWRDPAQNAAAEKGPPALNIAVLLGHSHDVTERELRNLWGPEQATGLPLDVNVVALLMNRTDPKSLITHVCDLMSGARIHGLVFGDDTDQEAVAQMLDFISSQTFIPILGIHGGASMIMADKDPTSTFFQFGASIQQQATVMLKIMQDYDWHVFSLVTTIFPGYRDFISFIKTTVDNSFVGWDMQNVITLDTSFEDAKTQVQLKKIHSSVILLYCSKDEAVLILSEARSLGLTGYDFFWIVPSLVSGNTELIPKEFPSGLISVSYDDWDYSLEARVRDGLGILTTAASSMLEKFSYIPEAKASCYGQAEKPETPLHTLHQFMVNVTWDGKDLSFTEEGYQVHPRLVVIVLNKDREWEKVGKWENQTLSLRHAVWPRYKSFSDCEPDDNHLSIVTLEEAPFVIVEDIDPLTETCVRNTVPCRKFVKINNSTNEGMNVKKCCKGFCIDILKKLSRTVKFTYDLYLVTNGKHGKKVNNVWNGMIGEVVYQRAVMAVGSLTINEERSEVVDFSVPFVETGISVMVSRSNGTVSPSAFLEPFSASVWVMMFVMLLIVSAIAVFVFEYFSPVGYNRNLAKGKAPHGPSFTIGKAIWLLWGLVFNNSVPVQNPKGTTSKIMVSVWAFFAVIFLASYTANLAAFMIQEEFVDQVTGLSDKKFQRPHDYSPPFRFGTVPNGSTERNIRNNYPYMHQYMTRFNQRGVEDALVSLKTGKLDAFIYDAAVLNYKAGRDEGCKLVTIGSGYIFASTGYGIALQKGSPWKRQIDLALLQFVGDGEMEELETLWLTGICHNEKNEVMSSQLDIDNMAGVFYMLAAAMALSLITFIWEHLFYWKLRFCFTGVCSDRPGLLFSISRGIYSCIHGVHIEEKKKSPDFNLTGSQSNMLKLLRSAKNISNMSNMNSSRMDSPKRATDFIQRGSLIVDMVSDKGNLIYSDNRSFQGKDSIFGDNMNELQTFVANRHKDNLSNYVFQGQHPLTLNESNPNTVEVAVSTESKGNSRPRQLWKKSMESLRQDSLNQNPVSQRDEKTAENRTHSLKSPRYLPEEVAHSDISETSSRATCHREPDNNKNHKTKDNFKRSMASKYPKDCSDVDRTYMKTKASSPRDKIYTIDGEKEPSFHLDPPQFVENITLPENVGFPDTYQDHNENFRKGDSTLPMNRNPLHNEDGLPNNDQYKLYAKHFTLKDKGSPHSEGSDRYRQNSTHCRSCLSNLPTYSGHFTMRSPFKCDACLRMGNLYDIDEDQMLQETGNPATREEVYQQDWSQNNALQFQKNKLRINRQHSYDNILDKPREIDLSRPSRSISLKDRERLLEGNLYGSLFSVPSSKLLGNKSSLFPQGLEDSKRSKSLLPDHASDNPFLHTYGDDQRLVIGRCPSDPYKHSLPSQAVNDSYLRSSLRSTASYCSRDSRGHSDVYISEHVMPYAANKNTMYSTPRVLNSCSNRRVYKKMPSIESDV

On to `CC(C)C[C@H](NC(=O)CNC(=O)[C@H](CC(C(=O)O)C(=O)O)NC(=O)[C@H](C)NC(=O)[C@H](Cc1c[nH]c2ccccc12)NC(=O)[C@H](CCCCN)NC(=O)[C@H](C)NC(=O)[C@@H](NC(=O)[C@H](CC(C(=O)O)C(=O)O)NC(=O)[C@@H]1C[C@@H](O)CN1C(=O)[C@H](CCC(=O)O)NC(=O)CN)C(C)C)C(=O)N[C@@H](CCCNC(=N)N)C(=O)N[C@@H](CC(C(=O)O)C(=O)O)C(=O)N[C@@H](CCCCN)C(=O)N[C@@H](C)C(=O)N[C@@H](C)C(=O)N[C@@H](CO)C(=O)N[C@@H](CC(N)=O)C(N)=O` (H-GE[Hyp][Gla]VAKWA[Gla]GLR[Gla]KAASN-NH2), for which the outcome in the assay on Mus musculus [1] was Active. The results for the Ratio IC50 in the assay filed under Rattus norvegicus [2] and in the assay listed under Rattus norvegicus [3] were 16 and greater than 10, respectively. Also, the Activity stood at 16.5 min with Mus musculus [4], 21 min in the assay with Mus musculus [5] and 10.7 min with Mus musculus [6].
For `CC[C@H](C)[C@H](NC(=O)[C@H](CCCCN)NC(=O)CNC(=O)[C@H](Cc1ccc(O)cc1)NC(=O)[C@H](CCCCN)NC(=O)[C@H](CC(C)C)NC(=O)[C@H](CCC(N)=O)NC(=O)[C@H](Cc1ccc(O)cc1)NC(=O)[C@H](CC(C(=O)O)C(=O)O)NC(=O)[C@H](CCCNC(=N)N)NC(=O)[C@@H](NC(=O)[C@H](C)NC(=O)[C@H](CC(C(=O)O)C(=O)O)NC(=O)[C@H](C)NC(=O)[C@H](Cc1ccc(O)cc1)NC(=O)[C@H](CC(C(=O)O)C(=O)O)NC(=O)[C@@H]1C[C@@H](O)CN1C(=O)[C@H](CCC(=O)O)NC(=O)[C@@H](N)CC(=O)O)[C@@H](C)CC)C(=O)O` (H-DE[Hyp][Gla]YA[Gla]AIR[Gla]YQLKYGKI-OH), the outcome in the assay with Mus musculus [1] was Active. Besides, the Ratio IC50 in the assay listed under Rattus norvegicus [2] is 2; in the assay listed under Rattus norvegicus [3] it was greater than 10. Moreover, the Activity in the assay with Mus musculus [4] was 14 min; with Mus musculus [5], 17.5 min; in the assay on Mus musculus [6], 9.7 min.
The term IC50 denotes the point on the concentration scale where inhibition reaches its midpoint. `CC[C@H](C)[C@H](NC(=O)[C@H](CC(N)=O)NC(=O)[C@H](CC(C(=O)O)C(=O)O)NC(=O)[C@H](CCCNC(=N)N)NC(=O)[C@H](C)NC(=O)[C@H](CC(C)C)NC(=O)[C@H](CC(C(=O)O)C(=O)O)NC(=O)[C@H](C)NC(=O)[C@H](C)NC(=O)[C@H](CCSC)NC(=O)[C@H](CCCCN)NC(=O)[C@H](C)NC(=O)[C@@H](NC(=O)[C@H](CC(C(=O)O)C(=O)O)NC(=O)[C@H](CC(C(=O)O)C(=O)O)NC(=O)[C@H](CCC(=O)O)NC(=O)CN)C(C)C)C(=O)N[C@@H](C)C(=O)N[C@@H](CCCCN)C(=O)NCC(=O)N[C@@H](CS)C(=O)N[C@@H](CCCCN)C(=O)N[C@H](C(=O)N[C@@H](CC(N)=O)C(=O)N[C@@H](CS)C(=O)N[C@@H](Cc1ccc(O)cc1)C(=O)N1CCC[C@H]1C(=O)O)C(C)C` [CONANTOKIN-R]: the IC50 was 7000 nM in assay [7], greater than 10000 nM in assay [8], 1000 nM in assay [9] and 1000 nM in assay [10]. In addition, the values for the Ratio IC50 in the assay listed under Rattus norvegicus [2] and in the assay filed under Rattus norvegicus [3] were greater than 10 and less than 0.1, respectively.
As to `CC[C@H](C)[C@H](NC(=O)[C@H](CCCCN)NC(=O)CNC(=O)[C@H](Cc1ccc(O)cc1)NC(=O)[C@H](CCCCN)NC(=O)[C@H](CC(C)C)NC(=O)[C@H](CCC(N)=O)NC(=O)[C@H](Cc1ccc(O)cc1)NC(=O)[C@H](CC(C(=O)O)C(=O)O)NC(=O)[C@H](CCCN=C(N)N)NC(=O)[C@@H](NC(=O)[C@H](C)NC(=O)[C@H](CC(C(=O)O)C(=O)O)NC(=O)[C@H](C)NC(=O)[C@H](Cc1ccc(O)cc1)NC(=O)[C@H](CC(C(=O)O)C(=O)O)NC(=O)[C@@H]1C[C@@H](O)CN1C(=O)[C@H](CCC(=O)O)NC(=O)[C@@H](N)CC(=O)O)[C@@H](C)CC)C(=O)O` (H-DE[Hyp][Gla]YA[Gla]AIR[Gla]YQLKYGKI-OH), the IC50 in assay [7] is no less than 10000 nM; in assay [8] it was 1000 nM; in assay [9], greater than 10000 nM; in [10], 500 nM.
As for `CC[C@H](C)[C@H](NC(=O)[C@H](CCCCN)NC(=O)CNC(=O)[C@H](Cc1cnc[nH]1)NC(=O)[C@@H](NC(=O)[C@H](CC(C)C)NC(=O)[C@H](CCC(N)=O)NC(=O)[C@H](Cc1ccc(O)cc1)NC(=O)[C@H](CC(C(=O)O)C(=O)O)NC(=O)[C@H](CCCNC(=N)N)NC(=O)[C@@H](NC(=O)CNC(=O)[C@H](CC(C(=O)O)C(=O)O)NC(=O)[C@H](C)NC(=O)[C@H](Cc1ccc(O)cc1)NC(=O)[C@H](CC(C(=O)O)C(=O)O)NC(=O)[C@H](CC(=O)O)NC(=O)[C@H](CCC(=O)O)NC(=O)CN)[C@@H](C)CC)[C@@H](C)CC)C(=O)O` (H-GED[Gla]YA[Gla]GIR[Gla]YQLIHGKI-OH), the IC50 in assay [7] is no less than 10000 nM; in assay [8], 1000 nM; in [9], greater than 10000 nM; in assay [10] it was 200 nM. Further, the result (with Mus musculus [1]; in assay [11]) was Active. In addition, the Ratio IC50 in the assay filed under Rattus norvegicus [2] was 5; in the assay filed under Rattus norvegicus [3], greater than 10. Besides, the Activity is 12.2 min with Mus musculus [4], 18 min in the assay with Mus musculus [5] and 9 min with Mus musculus [6].
For the compound `CC(C)C[C@H](NC(=O)CNC(=O)[C@H](CC(C(=O)O)C(=O)O)NC(=O)[C@H](C)NC(=O)[C@H](Cc1c[nH]c2ccccc12)NC(=O)[C@H](CCCCN)NC(=O)[C@H](C)NC(=O)[C@@H](NC(=O)[C@H](CC(C(=O)O)C(=O)O)NC(=O)[C@@H]1C[C@@H](O)CN1C(=O)[C@H](CCC(=O)O)NC(=O)CN)C(C)C)C(=O)N[C@@H](CCCN=C(N)N)C(=O)N[C@@H](CC(C(=O)O)C(=O)O)C(=O)N[C@@H](CCCCN)C(=O)N[C@@H](C)C(=O)N[C@@H](C)C(=O)N[C@@H](CO)C(=O)N[C@@H](CC(N)=O)C(N)=O` (H-GE[Hyp][Gla]VAKWA[Gla]GLR[Gla]KAASN-NH2), the IC50 in [7] is no less than 10000 nM; in assay [8], 8000 nM; in [9], greater than 10000 nM; in [10], 500 nM.
